ChEMBL document CHEMBL1132311, “Design and synthesis of isoxazoline derivatives as factor Xa inhibitors. 1” (J Med Chem, 1999)

Columns and labels:
[1] = target: Prothrombin (Homo sapiens, UniProt P00734); assay: The binding affinity towards thrombin obtained from human purified enzymes.
[2] = target: Coagulation factor X (Homo sapiens, UniProt P00742); assay: Binding affinity to purified human coagulation factor Xa (FXa)
[3] = target: T1, Serine protease 1 (Homo sapiens, UniProt P07477); assay: The binding affinity was measured towards human purified trypsin
T1 sequence (P07477 whole entry): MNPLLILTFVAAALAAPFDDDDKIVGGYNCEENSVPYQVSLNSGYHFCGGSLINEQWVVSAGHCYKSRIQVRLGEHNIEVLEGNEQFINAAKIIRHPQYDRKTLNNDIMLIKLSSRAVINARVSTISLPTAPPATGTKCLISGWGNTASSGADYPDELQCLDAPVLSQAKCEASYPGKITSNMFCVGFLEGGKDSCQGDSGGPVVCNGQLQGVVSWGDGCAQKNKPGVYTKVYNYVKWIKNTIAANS
Summary of the method: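 Human purified enzymes, microtiter format; 0.1 M sodium phosphate, 0.2 M NaCl, 0.5% PEG 6000, pH 7.0. Compound at 10 to 0.00316 µM (eight half-log steps). Absorbance at 405 nm read for 30 min; rates vs uninhibited controls give % activity, Ki calculated from substrate concentration and Km. Duplicate runs with the same internal standards.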

[4] = species on record: Oryctolagus cuniculus; assay: The ID50 value was the 50% inhibition of thrombus formation was measured on rabbits; type: functional
Summary of the method: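 New Zealand rabbits (2-4 kg) under ketamine (50 mg/kg im) plus xylazine (10 mg/kg im). Femoral artery-vein shunt containing silk thread. Compound or saline vehicle given as continuous iv infusion via jugular vein, starting 1 h before shunt flow and continuing throughout (100 min).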

[5] = target: T1, Serine protease 1; assay: The binding affinity was measured on trypsin obtained from Human purified enzymes
Summary of the method: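 Inhibition constant against human purified trypsin, in 0.1 M sodium phosphate with 0.2 M NaCl and 0.5% PEG 6000, pH 7.0. Eight inhibitor levels were run, 10 down to 0.00316 µM. Absorbance was read at 405 nm for 30 min. Ki was derived from % activity relative to uninhibited rates using Km and substrate concentration. Duplicate runs alongside internal standards.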

Sequence of Coagulation factor X (P00742 41-179 limits assumed): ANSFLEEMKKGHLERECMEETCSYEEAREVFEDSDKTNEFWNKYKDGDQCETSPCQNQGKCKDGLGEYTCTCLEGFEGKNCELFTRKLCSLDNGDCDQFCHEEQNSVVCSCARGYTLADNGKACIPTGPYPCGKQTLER
Sequence of Coagulation factor X (P00742 235-488 limits assumed): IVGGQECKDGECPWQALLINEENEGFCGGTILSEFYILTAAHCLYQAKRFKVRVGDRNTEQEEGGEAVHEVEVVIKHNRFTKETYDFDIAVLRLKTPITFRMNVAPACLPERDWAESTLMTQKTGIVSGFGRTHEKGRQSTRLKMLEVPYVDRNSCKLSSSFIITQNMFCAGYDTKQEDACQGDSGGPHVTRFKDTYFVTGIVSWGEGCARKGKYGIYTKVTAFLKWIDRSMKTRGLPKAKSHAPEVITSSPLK

Compound | Ki [1] | Ki [2] | Ki [3] | Ki [5] | ID50 [4]
CC(=O)N[C@H](Cc1ccccc1)C(=O)N1CCC[C@@H]1C(=O)NC(CCCN=C(N)N)B(O)O (single isomer, unassigned; (-)) |  | 40 nM |  | 55 nM | 
COC(=O)CC1(C(=O)Nc2ccc(-c3ccccc3C(=O)OC)cc2)CC(c2cccc(C(=N)N)c2)=NO1 (stereo not given) | 2100 nM | 53 nM | 300 nM |  | 
COC(=O)CC1(C(=O)Nc2ccc(-c3ccccc3SC)cc2)CC(c2cccc(C(=N)N)c2)=NO1 (stereo not given) | 1200 nM | 66 nM | 260 nM |  | 
COC(=O)CC1(C(=O)Nc2ccc(-c3ccccc3C)cc2)CC(c2cccc(C(=N)N)c2)=NO1 (stereo not given) | 1800 nM | 210 nM | 390 nM |  | 
COC(=O)CC1(C(=O)Nc2ccc(-c3cccc(OC)c3)cc2)CC(c2cccc(C(=N)N)c2)=NO1 (stereo not given) | 2700 nM | 200 nM | 390 nM |  | 
COC(=O)CC1(C(=O)Nc2ncc(-c3ccccc3S(N)(=O)=O)cn2)CC(c2cccc(C(=N)N)c2)=NO1.O=C(O)C(F)(F)F (racemic) |  |  |  |  | 0.4 µM/h/kg
COC(=O)CC1(C(=O)Nc2ccc(-c3cccc(C(F)(F)F)c3)cc2)CC(c2cccc(C(=N)N)c2)=NO1 (stereo not given) | 1200 nM | 240 nM | 570 nM |  | 
COC(=O)CC1(C(=O)Nc2ccc(-c3ccccc3)cc2)CC(c2cccc(C(=N)N)c2)=NO1 (stereo not given) | 3500 nM | 220 nM | 470 nM |  | 
COC(=O)CC1(C(=O)Nc2ccc(-c3cccc(S(N)(=O)=O)c3)cc2)CC(c2cccc(C(=N)N)c2)=NO1 (stereo not given) | 3100 nM | 68 nM | 340 nM |  | 
COC(=O)CC1(C(=O)Nc2ccc(-c3cccc(C)c3)cc2)CC(c2cccc(C(=N)N)c2)=NO1 (stereo not given) | 2100 nM | 240 nM |  |  | 
COC(=O)CC1(C(=O)Nc2ccc(-c3ccccc3OC)cc2)CC(c2cccc(C(=N)N)c2)=NO1 (stereo not given) | 2800 nM | 62 nM | 310 nM |  | 

Further lines, with some results ahead:

Ki [1] | Ki [2] | Ki [3] | Ki [5] | Compound | ID50 [4]
8900 nM | 2.3 nM | 170 nM |  | COC(=O)CC1(C(=O)Nc2ncc(-c3ccccc3S(N)(=O)=O)cn2)CC(c2cccc(C(=N)N)c2)=NO1.O=C(O)C(F)(F)F (single isomer, unassigned; (-)) | 0.15 µM/h/kg
2400 nM |  | 98 nM |  | COC(=O)CC1(C(=O)Nc2ccc(-c3ccccc3S(N)(=O)=O)cc2)CC(c2cccc(C(=N)N)c2)=NO1.O=C(O)C(F)(F)F (single isomer, unassigned; (-)) | 0.2 µM/h/kg
 |  | 121 nM |  | COC(=O)CC1(C(=O)Nc2ccc(-c3ccccc3S(N)(=O)=O)cc2)CC(c2cccc(C(=N)N)c2)=NO1.O=C(O)C(F)(F)F (racemic) | 0.6 µM/h/kg
3800 nM | 4.2 nM | 120 nM |  | COC(=O)CC1(C(=O)Nc2ccc(-c3ccccc3S(N)(=O)=O)cc2F)CC(c2cccc(C(=N)N)c2)=NO1 (stereo not given) | 
> 21000 nM |  | 300 nM |  | COC(=O)CC1(C(=O)Nc2ccc(-c3ccccc3S(N)(=O)=O)cc2)CC(c2cccc(C(=N)N)c2)=NO1.O=C(O)C(F)(F)F (single isomer, unassigned; (+)) | 2 µM/h/kg
2900 nM | 0.83 nM | 17 nM |  | COC(=O)CC1(C(=O)Nc2ccc(-c3ccccc3S(N)(=O)=O)cn2)CC(c2cccc(C(=N)N)c2)=NO1.O=C(O)C(F)(F)F (single isomer, unassigned; (-)) | 0.26 µM/h/kg
10800 nM | 19 nM | 180 nM |  | COC(=O)CC1(C(=O)Nc2ccc(-c3ccccc3S(N)(=O)=O)nc2)CC(c2cccc(C(=N)N)c2)=NO1 (stereo not given) | 
1400 nM | 28 nM | 230 nM |  | COC(=O)CC1(C(=O)Nc2ccc(-c3ccccc3C(F)(F)F)cc2)CC(c2cccc(C(=N)N)c2)=NO1 (stereo not given) | 
> 21000 nM | 12 nM | 710 nM |  | COC(=O)CC1(C(=O)Nc2ncc(-c3ccccc3S(N)(=O)=O)cn2)CC(c2cccc(C(=N)N)c2)=NO1.O=C(O)C(F)(F)F (stereo in doubt; 34(+)) | >1.5 µM/h/kg
18000 nM | 7 nM | 130 nM |  | COC(=O)CC1(C(=O)Nc2ccc(-c3ccccc3S(N)(=O)=O)cn2)CC(c2cccc(C(=N)N)c2)=NO1.O=C(O)C(F)(F)F (single isomer, unassigned; (+)) | 0.6 µM/h/kg
3100 nM | 8.8 nM | 300 nM |  | COC(=O)CC1(C(=O)Nc2ccc(-c3ccccc3S(N)(=O)=O)cc2C)CC(c2cccc(C(=N)N)c2)=NO1 (stereo not given) | 
 | 0.96 nM | 25 nM |  | COC(=O)CC1(C(=O)Nc2ccc(-c3ccccc3S(N)(=O)=O)cn2)CC(c2cccc(C(=N)N)c2)=NO1.O=C(O)C(F)(F)F (racemic) | 0.3 µM/h/kg
14000 nM |  | 336 nM |  | COC(=O)CC1(C(=O)Nc2ncc(-c3ccccc3S(N)(=O)=O)cn2)CC(c2cccc(C(=N)N)c2)=NO1 (stereo in doubt; 31) | 
 | 0.96 nM | 25 nM |  | COC(=O)CC1(C(=O)Nc2ccc(-c3ccccc3S(N)(=O)=O)cn2)CC(c2cccc(C(=N)N)c2)=NO1 (stereo in doubt; 30) | 
600 nM | 4.2 nM | 100 nM |  | COC(=O)CC1(C(=O)Nc2ccc(-c3ccccc3S(C)(=O)=O)cc2)CC(c2cccc(C(=N)N)c2)=NO1 (stereo not given) | 
